Laboratory results from ChEMBL document CHEMBL1133726, “Structure-activity relationships in platelet-activating factor (PAF). 10. From PAF antagonism to inhibition of HIV-1 replication” (J Med Chem, 2000).
pIC50: −log10 of the molar value.

How the values were obtained:
Oryctolagus cuniculus = organism: Oryctolagus cuniculus; test: Inhibition of PAF-induced platelet aggregation was determined using platelet rich plasma (PRP) of New Zealand rabbits.; format: functional
Outline: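 Rabbit platelet-rich plasma was incubated and stirred with antagonist for 2 min, then challenged with 2.5 nM PAF. Antagonist solutions in EtOH spanned 10^-2 to 10^-7 M. Aggregation was followed by continuous light-transmission recording and compared with PAF alone. IC50 came from dose-response curves (5-6 determinations).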

[1] = tested on: Human immunodeficiency virus 1; test: Antiviral activity towards inhibition of HIV-1 replication using monocyte-derived macrophage infected by the HIV-1/Ba-L strain.; format: functional, organism-based
Outline: (§1)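 Human monocytes were elutriated from seronegative donor PBMC and differentiated 7 days into MDM in RPMI 1640 with 10% heat-inactivated FCS. 1 million MDM were pretreated 1 h with compound and infected with 10 000 TCID50 (0.01 moi) HIV-1/Ba-L, then washed at 24 h. Medium and drug were renewed twice weekly. Read-out was supernatant RT activity, with a second donor repeat; mean ± SD.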

[2] = tested on: Human immunodeficiency virus 1; test: Cytotoxic concentration against monocyte-derived macrophage infected by the HIV-1/Ba-L strain using neutral red staining assay.; format: functional
Outline: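 Compound-exposed MDM, with drug renewed twice weekly, were checked microscopically during culture. At the end of culture they were stained with neutral red, and CC50 was calculated from the optical density values. The assay was repeated with cells from a second blood donor.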

[3] = tested on: Human immunodeficiency virus 1; test: Percent inhibition at 100 uM dose of HIV-1 replication using monocyte-derived macrophages infected by the HIV-1/Ba-L strain.; format: functional; outline: as §1
[4] = tested on: Human immunodeficiency virus 1; test: Antiviral activity towards inhibition of replication of HIV-1-DAS infected monocyte-derived macrophage; format: functional, organism-based
[5] = tested on: Human immunodeficiency virus 1; test: Percent inhibition at 10 uM dose of HIV-1 replication using monocyte-derived macrophage infected by the HIV-1/Ba-L strain.; format: functional; outline: as §1

Row | pIC50 (Oryctolagus cuniculus) | pIC50 [1] | pIC50 [4] | SMILES | CC50 [2] | inhibition at 100 µM [3] | inhibition at 10 µM [5]
1 | 6.34 | 3.64 | – | CCC1CN(C(=O)c2cc(OC)c(OC)c(OC)c2)CCN1C(=O)c1cc(OC)c(OC)c(OC)c1 (stereo not given) | > 100 µM | – | –
2 | 7.10 | 4.02 | – | COc1cc(C(=O)N2CCN(C(=O)c3cc(OC)c(OC)c(OC)c3)C(COC(=O)N3CCCCC3)C2)cc(OC)c1OC (stereo not given) | > 100 µM | – | –
3 | 6.89 | – | – | COc1cc(C(=O)N2CCN(C(=O)c3cc(OC)c(OC)c(OC)c3)C(COC(=O)NC(C)(C)C)C2)cc(OC)c1OC (stereo not given) | > 100 µM | 52% | –
4 | 7.00 | – | – | COc1cc(C(=O)N2CCN(C(=O)c3cc(OC)c(OC)c(OC)c3)C(COC(=O)C(C)(C)C)C2)cc(OC)c1OC (stereo not given) | > 100 µM | 25% | –
5 | 5.10 | 4.96 | – | CCN(CC)C(=O)OCC1CN(C(=O)c2cc(OC)c(OC)c(OC)c2)CCN1C(=O)c1cc(OC)c(OC)c(OC)c1 (stereo not given) [PMS-601] | > 1000 µM | 95% | –
6 | 5.00 | < 4.00 | – | COc1cc(C(=O)N2CCN(C(=O)c3cc(OC)c(OC)c(OC)c3)C(COC(=O)N3CCCC3)C2)cc(OC)c1OC (stereo not given) | > 100 µM | – | –
7 | 6.00 | – | – | COc1cc(C(=O)N2CCN(C(=O)c3cc(OC)c(OC)c(OC)c3)C(COC(=O)NCC(C)(C)C)C2)cc(OC)c1OC (stereo not given) | > 100 µM | 74% | –
8 | 5.90 | < 4.00 | – | COc1cc(C(=O)N2CCN(C(=O)c3cc(OC)c(OC)c(OC)c3)C(CO)C2)cc(OC)c1OC (stereo not given) | > 100 µM | – | –

The remaining lines, values behind:

Row | SMILES | pIC50 (Oryctolagus cuniculus) | pIC50 [1] | pIC50 [4] | CC50 [2] | inhibition at 100 µM [3] | inhibition at 10 µM [5]
9 | CCCN(CCC)C(=O)OCC1CN(C(=O)c2cc(OC)c(OC)c(OC)c2)CCN1C(=O)c1cc(OC)c(OC)c(OC)c1 (stereo not given) | 6.43 | – | – | > 100 µM | 66% | –
10 | NC(=O)c1ccn2c1CS[C@@H]2c1cccnc1 (racemic) [DACOPAFANT] | 4.80 | – | – | – | – | –
11 | NC(=O)c1ccn2c1CS[C@@H]2c1cccnc1 [DACOPAFANT] | – | – | 4.30 | – | – | –
12 | COc1cc(C(=O)N2CCN(C(=O)c3cc(OC)c(OC)c(OC)c3)CC2)cc(OC)c1OC | 5.75 | < 4.00 | – | > 100 µM | – | –
13 | COc1cc(C(=O)N2CCN(C(=O)c3cc(OC)c(OC)c(OC)c3)C(CNC(=O)C(C)(C)C)C2)cc(OC)c1OC (stereo not given) | < 4.00 | < 4.00 | – | > 100 µM | – | –
14 | CCCCCCCCCCC1CN(C(=O)c2cc(OC)c(OC)c(OC)c2)CCN1C(=O)c1cc(OC)c(OC)c(OC)c1 (stereo not given) | 6.62 | – | – | > 50 µM | – | 40%
15 | COc1cc(C(=O)N2CCN(C(=O)c3cc(OC)c(OC)c(OC)c3)C(C)C2)cc(OC)c1OC (stereo not given) | 6.25 | 4.18 | – | > 100 µM | – | –
16 | COc1cc(C(=O)N2CCN(C(=O)c3cc(OC)c(OC)c(OC)c3)C(COC(=O)NC(C)CC(C)C)C2)cc(OC)c1OC (stereo not given) | 6.55 | – | – | > 100 µM | -2% | –
